From ChEMBL document CHEMBL1150327, “E,E-2-Benzylidene-6-(nitrobenzylidene)cyclohexanones: syntheses, cytotoxicity and an examination of some of their electronic, steric, and hydrophobic properties” (Bioorg Med Chem, 2008)
pIC50: −log10 of the molar value. Active and inactive are the calls of the source. The rule behind the calls is not given here.

Legend:
CCRF-CEM = assay: Cytotoxicity against human CEM cells after 72 hrs; type: functional, cell-based
Method in brief: (§1)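 Compounds tested over a range of concentrations on cells in RPMI 1640 medium at 37 °C for 72 h. IC50 taken as the concentration inhibiting cell growth by 50%.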

[1] = Cytotoxicity against human Molt4/C8 cells after 72 hrs; type: functional, cell-based; settings: MOLT-4, 72 h; method in brief: as §1
L1210 = assay: Cytotoxicity against mouse L1210 cells after 48 hrs; type: functional, cell-based; settings: L1210, 48 h
Method in brief: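 Murine L1210 lymphoid leukemia cells exposed to graded compound concentrations in RPMI 1640 at 37 °C for 48 h. IC50 is the concentration giving 50% growth inhibition.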

[2] = Lipophilicity, log P of the compound; type: physicochemical; settings: calculated
Method in brief: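 Calculated logP, generated with the JME molecular editor rather than measured.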

Liver = assay: Stimulation of respiration in rat liver mitochondria; type: functional
Method in brief: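 Liver mitochondria isolated from rats anesthetized with isoflurane and decapitated. Oxygen consumption measured by polarography. Compound tested at 10 μM, with a DMSO solvent control (4 μL). Differences judged against standard deviations.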

| Compound | logP [2] | pIC50 (CCRF-CEM) | pIC50 [1] | pIC50 (L1210) | Activity (Liver) |
| --- | --- | --- | --- | --- | --- |
| COc1cc(/C=C2\CCC/C(=C\c3ccc([N+](=O)[O-])cc3)C2=O)cc(OC)c1OC | 4.56 | 5.34 | 5.19 | 5.16 | Active |
| COc1cc(/C=C2\CCC/C(=C\c3ccccc3[N+](=O)[O-])C2=O)cc(OC)c1OC | 4.33 | 6.40 | 6.15 | 5.82 | Active |
| COc1ccc(/C=C2\CCC/C(=C\c3ccccc3[N+](=O)[O-])C2=O)cc1 | 4.76 | 5.13 | 5.05 | 4.37 |  |
| CN(C)c1ccc(/C=C2\CCC/C(=C\c3ccc([N+](=O)[O-])cc3)C2=O)cc1 | 5.03 | < 3.30 | < 3.30 | < 3.30 |  |
| O=C1CCCC/C1=C\c1ccccc1[N+](=O)[O-] |  | 4.44 | 4.48 | 4.62 |  |
| O=C1/C(=C/c2ccc(F)cc2)CCC/C1=C\c1ccccc1[N+](=O)[O-] | 4.86 | 5.82 | 5.73 | 5.08 |  |
| O=C1CCCC/C1=C\c1ccc([N+](=O)[O-])cc1 |  | 4.71 | 4.86 | 4.33 |  |
| O=C1/C(=C/c2ccc(Cl)cc2)CCC/C1=C\c1ccccc1[N+](=O)[O-] | 5.38 | 5.76 | 5.41 | 5.03 |  |
| O=C1CCCC/C1=C\c1cccc([N+](=O)[O-])c1 |  | 5.09 | 5.08 | 4.30 |  |
| O=C1/C(=C/c2ccccc2)CCC/C1=C\c1ccccc1[N+](=O)[O-] | 4.7 | 6.03 | 5.83 | 5.32 |  |
| CN(C)c1ccc(/C=C2\CCC/C(=C\c3ccccc3[N+](=O)[O-])C2=O)cc1 | 4.8 | 3.77 | 3.91 | 3.79 |  |
| COc1cc(/C=C2\CCC/C(=C\c3cccc([N+](=O)[O-])c3)C2=O)cc(OC)c1OC | 4.53 | 4.34 | 4.36 | 4.37 |  |

Now from value to molecule, other results behind:

| logP [2] | Compound | pIC50 (CCRF-CEM) | pIC50 [1] | pIC50 (L1210) | Activity (Liver) |
| --- | --- | --- | --- | --- | --- |
| 5.06 | O=C1/C(=C/c2ccc(F)cc2)CCC/C1=C\c1cccc([N+](=O)[O-])c1 | 5.30 | 5.29 | 4.79 |  |
| 5.58 | O=C1/C(=C/c2ccc(Cl)cc2)CCC/C1=C\c1cccc([N+](=O)[O-])c1 | 5.76 | 5.69 | 5.04 |  |
| 5.61 | O=C1/C(=C/c2ccc(Cl)cc2)CCC/C1=C\c1ccc([N+](=O)[O-])cc1 | 5.09 | 5.04 | 5.03 |  |
| 5.38 | Cc1ccc(/C=C2\CCC/C(=C\c3ccc([N+](=O)[O-])cc3)C2=O)cc1 | 5.07 | 5.07 | 5.09 |  |
| 5.08 | O=C1/C(=C/c2ccc(F)cc2)CCC/C1=C\c1ccc([N+](=O)[O-])cc1 | 4.73 | 4.77 | 4.57 |  |
| 5.35 | Cc1ccc(/C=C2\CCC/C(=C\c3cccc([N+](=O)[O-])c3)C2=O)cc1 | 5.00 | 5.02 | 4.38 |  |
| 4.9 | O=C1/C(=C/c2ccccc2)CCC/C1=C\c1cccc([N+](=O)[O-])c1 | 5.64 | 5.77 | 5.03 |  |
| 4.98 | COc1ccc(/C=C2\CCC/C(=C\c3ccc([N+](=O)[O-])cc3)C2=O)cc1 | 3.60 | 3.52 | 3.62 |  |
| 5.01 | CN(C)c1ccc(/C=C2\CCC/C(=C\c3cccc([N+](=O)[O-])c3)C2=O)cc1 | 4.93 | 4.96 | 3.81 |  |
| 4.93 | O=C1/C(=C/c2ccccc2)CCC/C1=C\c1ccc([N+](=O)[O-])cc1 | 5.03 | 5.08 | 5.01 |  |
| 5.15 | Cc1ccc(/C=C2\CCC/C(=C\c3ccccc3[N+](=O)[O-])C2=O)cc1 | 5.22 | 5.12 | 5.11 |  |
| 4.96 | COc1ccc(/C=C2\CCC/C(=C\c3cccc([N+](=O)[O-])c3)C2=O)cc1 | 5.09 | 5.10 | 4.53 |  |
